Calls of active or inactive are those of the source. The calls are words filed in the database; no cut-off is given here.
Assays:
LS174T [1] = assay: Inhibition of Wnt/beta-catenin in human LS174T cells assessed as reduction in Axin-2 protein level at 10 uM by Western blotting; type: cell-based
LS174T [2] = assay: Inhibition of Wnt/beta-catenin in human LS174T cells assessed as reduction in c-Myc protein level at 10 uM by Western blotting; type: cell-based
LS174T [3] = assay: Inhibition of Wnt/beta-catenin in human LS174T cells assessed as effect on […] at 10 uM by Western blotting; type: cell-based
[4] = Drug uptake in human LS 174T cells assessed as accumulation in cytoplasm after 2 hrs by confocal microscopy; type: ADME, cell-based; details: ls174t
Method in brief: (§1)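 LS174 cells on cover glass exposed to 10 μM fluorescent compound for 2h, 6h, 12h or 24h, then fixed in 4% paraformaldehyde 20 min at room temperature, PBS-washed, mounted and imaged by confocal microscopy under 405nm excitation.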

[5] = Drug uptake in human LS 174T cells assessed as accumulation in nucleus after 12 hrs by confocal microscopy; type: ADME, cell-based; details: ls174t; method in brief: as §1
[6] = Drug uptake in human LS 174T cells assessed as accumulation in nucleus after 2 hrs by confocal microscopy; type: ADME, cell-based; details: ls174t; method in brief: as §1
LS174T [7] = assay: Cytotoxicity against human LS 174T cells at 10 uM for 2 days by vi-cell cell viability analysis; type: functional, cell-based
Method in brief: (§2)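 CRC cells treated with DMSO or inhibitor for 2d and 4d; cell number and viability counted on a Vi-Cell analyzer. HCT116 and SW480 kept in DMEM with 10% FBS; LS174T in RPMI with 5% FBS; all with 1% penicillin/streptomycin.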

HCT-116 [8] = assay: Cytotoxicity against human HCT116 cells at 10 uM for 4 days by vi-cell cell viability analysis; type: functional, cell-based; method in brief: as §2
HCT-116 [9] = assay: Cytotoxicity against human HCT116 cells at 10 uM for 2 days by vi-cell cell viability analysis; type: functional, cell-based; method in brief: as §2
SW480 [10] = assay: Cytotoxicity against human SW480 cells at 10 uM for 4 days by vi-cell cell viability analysis; type: functional, cell-based; method in brief: as §2
LS174T [11] = assay: Cytotoxicity against human LS 174T cells at 10 uM for 4 days by vi-cell cell viability analysis; type: functional, cell-based; method in brief: as §2
SW480 [12] = assay: Cytotoxicity against human SW480 cells at 10 uM for 2 days by vi-cell cell viability analysis; type: functional, cell-based; method in brief: as §2
LS174T [13] = assay: Inhibition of Wnt/beta-catenin in human LS174T cells assessed as reduction in Axin-2 protein level at 30 uM by Western blotting; type: cell-based
LS174T [14] = assay: Inhibition of Wnt/beta-catenin in human LS174T cells assessed as reduction in c-Myc protein level at 30 uM by Western blotting; type: cell-based
LS174T [15] = assay: Inhibition of Wnt/beta-catenin in human LS174T cells assessed as reduction in c-Myc protein level at 100 uM by Western blotting; type: cell-based
LS174T [16] = assay: Inhibition of Wnt/beta-catenin in human LS174T cells assessed as reduction in Cyclin D1 protein level at 100 uM by Western blotting; type: cell-based
LS174T [17] = assay: Inhibition of Wnt/beta-catenin in human LS174T cells assessed as reduction in CD44 mRNA level at 100 uM after 36 hrs by RT-PCR analysis; type: cell-based
LS174T [18] = assay: Inhibition of Wnt/beta-catenin in human LS174T cells assessed as increase in p21WAF1/CIP1 protein level at 100 uM by Western blotting; type: cell-based
LS174T [19] = assay: Inhibition of Wnt/beta-catenin in human LS174T cells assessed as reduction in Lgr5 mRNA level at 100 uM after 36 hrs by RT-PCR analysis; type: cell-based
HEK-293T [20] = assay: Inhibition of LiCl-induced […] in human HEK293T cells transfected with TOP Flash assessed as decrease in luciferase expression at 100 uM after 12 hrs by dual luciferase reporter assay; type: cell-based
Method in brief: (§3)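 HEK293T transiently transfected (calcium phosphate) with Super8xTOPFlash plus Renilla luciferase reporters; medium changed after 12h, then 6h later cells pretreated 12h with DMSO or inhibitor before stimulation with 25mM LiCl or Wnt3A-conditioned medium. After 12h, dual-luciferase read-out; triplicate wells, each experiment run at least twice.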

LS174T [21] = assay: Inhibition of Wnt/beta-catenin in human LS174T cells assessed as reduction in survivin mRNA level at 100 uM after 36 hrs by RT-PCR analysis; type: cell-based
LS174T [22] = assay: Inhibition of Wnt/beta-catenin in human LS174T cells assessed as reduction in Ki67 mRNA level at 100 uM after 36 hrs by RT-PCR analysis; type: cell-based
LS174T [23] = assay: Inhibition of Wnt/beta-catenin in human LS 174T cells assessed as reduction in TCF4 protein level at 100 uM by Western blotting; type: cell-based
LS174T [24] = assay: Inhibition of Wnt/beta-catenin in human LS174T cells assessed as reduction in cyclin B1 protein level at 100 uM by Western blotting; type: cell-based
LS174T [25] = assay: Inhibition of Wnt/beta-catenin in human LS174T cells assessed as effect on […] at 100 uM by Western blotting; type: cell-based
HEK-293T [26] = assay: Inhibition of […] in human HEK293T cells transfected with TOP Flash assessed as decrease in luciferase expression at 100 uM after 12 hrs by dual luciferase reporter assay; type: cell-based; method in brief: as §3
LS174T [27] = assay: Inhibition of Wnt/beta-catenin in human LS174T cells assessed as reduction in c-Myc mRNA level at 100 uM after 36 hrs by RT-PCR analysis; type: cell-based
LS174T [28] = assay: Inhibition of Wnt/beta-catenin in human LS 174T cells assessed as reduction in pygopus2 protein level at 100 uM by Western blotting; type: cell-based
LS174T [29] = assay: Cytotoxicity against human LS 174T cells at 0.1 uM for 4 days by vi-cell cell viability analysis; type: functional, cell-based; method in brief: as §2
LS174T [30] = assay: Inhibition of Wnt/beta-catenin in human LS174T cells assessed as reduction in c-Myc protein level at 2.5 uM by Western blotting; type: cell-based
LS174T [31] = assay: Antitumor activity against human LS 174T cells xenografted in C57BL/6J athymic nude mouse assessed as reduction in tumor growth at 20 mg/kg/day, ip; type: functional, organism-based
Method in brief: (§4)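 LS174 cells (2 × 10^6) injected subcutaneously into both flanks of 6–8 week C57BL/6J athymic nude mice; mice randomized to two groups. Daily ip dosing at 20mg/kg/day in corn oil (50 μl/mouse); controls got corn oil alone. Body weight and tumor size (digital caliper) recorded twice weekly for one month; volume V=1/2LW^2 (mm3).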

LS174T [32] = assay: Inhibition of Wnt/beta-catenin in human LS 174T cells assessed as reduction in pygopus2 mRNA level at 10 uM by RT-PCR analysis; type: cell-based
LS174T [33] = assay: Inhibition of Wnt/beta-catenin in human LS 174T cells assessed as reduction in pygopus2 protein level at 10 uM by Western blotting; type: cell-based
LS174T [34] = assay: Cytotoxicity against human LS 174T cells at 0.1 uM for 2 days by vi-cell cell viability analysis; type: functional, cell-based; method in brief: as §2
LS174T [35] = assay: Inhibition of Wnt/beta-catenin in human LS174T cells assessed as reduction in c-Myc protein level at 0.5 uM by Western blotting; type: cell-based
LS174T [36] = assay: Inhibition of Wnt/beta-catenin in human LS174T cells assessed as reduction in Axin-2 protein level at 2.5 uM by Western blotting; type: cell-based
LS174T [37] = assay: Inhibition of Wnt/beta-catenin in human LS 174T cells assessed as reduction in TCF4 mRNA level at 10 uM by RT-PCR analysis; type: cell-based
LS174T [38] = assay: Inhibition of Wnt/beta-catenin in human LS 174T cells assessed as decrease in […] in nucleus using DAPI staining at 10 uM for 24 hrs by immunofluorescent microscopy; type: cell-based
Method in brief: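 LS174 cells treated 24h with 10 μM compound or DMSO, fixed (4% paraformaldehyde, 20 min, RT), permeabilized with 0.3% Triton X-100, blocked in 5% goat serum 30 min. Stained overnight with anti-β-catenin (1:300), then Alexa-488 anti-rabbit IgG (1:500) 40 min; nuclei counterstained with DAPI; confocal imaging.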

Mus musculus = assay: Toxicity in human LS 174T cells xenografted C57BL/6J athymic nude mouse assessed as change in body weight at 20 mg/kg/day, ip within 1 month; type: organism-based, LS174T; design: route intraperitoneal; details: in vivo; method in brief: as §4
LS174T [39] = assay: Inhibition of Wnt/beta-catenin in human LS174T cells assessed as reduction in Axin-2 protein level at 0.5 uM by Western blotting; type: cell-based
LS174T [40] = assay: Inhibition of Wnt/beta-catenin in human LS 174T cells assessed as reduction in TCF4 protein level at 10 uM by Western blotting; type: cell-based

## CN(C)c1ccc(/C=C/c2c(F)cc(F)cc2F)cc1
LS174T [1]
  inhibition: Active
LS174T [2]
  inhibition: Active
LS174T [3]
  inhibition: inactive

## CN(C)c1ccc(/C=C/c2cc(F)ccc2F)cc1
LS174T [1]
  inhibition: Active
LS174T [2]
  inhibition: Active
LS174T [3]
  inhibition: inactive

## CN(C)c1ccccc1/C=C/c1c(F)cccc1F
LS174T [1]
  inhibition: inactive
LS174T [2]
  inhibition: inactive
LS174T [3]
  inhibition: inactive

## CCN(CC)c1ccc(/C=C/c2c(F)cccc2F)cc1
[4]
  Drug uptake: Active
LS174T [1]
  inhibition: Active
LS174T [2]
  inhibition: Active
[5]
  Drug uptake: Not Active
LS174T [3]
  inhibition: inactive
[6]
  Drug uptake: Active

## CN(C)c1ccc(/C=C/c2ccccc2F)cc1
LS174T [7]
  Activity: Active
HCT-116 [8]
  Activity: Active
LS174T [1]
  inhibition: Active
HCT-116 [9]
  Activity: Active
LS174T [2]
  inhibition: Active
SW480 [10]
  Activity: Active
LS174T [11]
  Activity: Active
SW480 [12]
  Activity: Active
LS174T [3]
  inhibition: inactive

## CCN(CC)c1ccc(/C=C/c2ccccc2F)cc1
LS174T [1]
  inhibition: Active
LS174T [2]
  inhibition: Active
LS174T [3]
  inhibition: inactive

## CN(C)c1ccc(/C=C/c2ccccc2)cc1
LS174T [1]
  inhibition: inactive
LS174T [13]
  inhibition: Active
LS174T [2]
  inhibition: inactive
LS174T [14]
  inhibition: Active
LS174T [3]
  inhibition: inactive

## CN(C)c1ccc(/C=C/c2cccc(F)c2)cc1
LS174T [1]
  inhibition: Active
LS174T [2]
  inhibition: Active
LS174T [3]
  inhibition: inactive

## Oc1ccc(/C=C\c2cc(O)cc(O)c2)cc1
LS174T [15]
  inhibition: inactive
LS174T [16]
  inhibition: inactive

## Oc1ccc(/C=C/c2cc(O)cc(O)c2)cc1
LS174T [17]
  inhibition: Active
LS174T [7]
  Activity: Active
LS174T [18]
  inhibition: Active
LS174T [15]
  inhibition: Active
HCT-116 [8]
  Activity: Active
LS174T [19]
  inhibition: Active
HEK-293T [20]
  inhibition: Active
LS174T [16]
  inhibition: Active
HCT-116 [9]
  Activity: Active
LS174T [21]
  inhibition: Active
LS174T [22]
  inhibition: Active
SW480 [10]
  Activity: Active
LS174T [11]
  Activity: Active
SW480 [12]
  Activity: Active
LS174T [23]
  inhibition: Active
LS174T [24]
  inhibition: Active
LS174T [25]
  inhibition: inactive
HEK-293T [26]
  inhibition: Active
LS174T [27]
  inhibition: Active
LS174T [28]
  inhibition: Active

## CN(C)c1ccc(/C=C/c2c(F)ccc(F)c2F)cc1
LS174T [1]
  inhibition: Active
LS174T [2]
  inhibition: Active
LS174T [3]
  inhibition: inactive

## CN(C)c1ccc(/C=C/c2c(F)cccc2F)cc1
LS174T [29]
  Activity: Active
LS174T [30]
  inhibition: Active
LS174T [31]
  growth inhibition (GI): Active
LS174T [32]
  inhibition: inactive
LS174T [1]
  inhibition: Active
LS174T [33]
  inhibition: Active
LS174T [34]
  Activity: Active
LS174T [2]
  inhibition: Active
LS174T [35]
  inhibition: Active
LS174T [36]
  inhibition: Active
LS174T [37]
  inhibition: Active
LS174T [38]
  inhibition: Active
Mus musculus
  Activity: Non-toxic
LS174T [3]
  inhibition: inactive
LS174T [39]
  inhibition: Active
LS174T [40]
  inhibition: Active

## CN(C)c1ccc(/C=C/c2cccc(F)c2F)cc1
LS174T [1]
  inhibition: Active
LS174T [2]
  inhibition: Active
LS174T [3]
  inhibition: inactive

## CN(C)c1ccc(CCc2c(F)cccc2F)cc1
LS174T [1]
  inhibition: inactive
LS174T [2]
  inhibition: inactive

## Fc1ccccc1/C=C/c1ccc(N(c2ccccc2)c2ccccc2)cc1
LS174T [1]
  inhibition: inactive
LS174T [2]
  inhibition: inactive
LS174T [3]
  inhibition: inactive

## COc1cc(/C=C/c2ccc(O)cc2)cc(OC)c1
LS174T [7]
  Activity: Active
HCT-116 [8]
  Activity: Active
HCT-116 [9]
  Activity: Active
SW480 [10]
  Activity: Active
LS174T [11]
  Activity: Active
SW480 [12]
  Activity: Active

## CN(C)c1cccc(/C=C/c2c(F)cccc2F)c1
LS174T [1]
  inhibition: inactive
LS174T [2]
  inhibition: inactive
LS174T [3]
  inhibition: inactive

## CN(C)c1ccc(/C=C/c2ccc(F)cc2)cc1
LS174T [3]
  inhibition: inactive
